Reference: ChEMBL document CHEMBL1125795, “Substrate analogue renin inhibitors containing replacements of histidine in P2 or isosteres of the amide bond between P3 and P2 sites” (J Med Chem, 1991)
Starred links: 1 amine or outer side, 2 acyl side, 3 side chain; linkers in the order of their positions; H or OH if unused. Non-standard residues stand in square brackets, D forms with d. Residues, ends and D or L forms follow the SMILES beside them. *: point of attachment. X1 = CC(C)C[C@H](N[*:1])[C@@H](O)C[C@H](C(=O)[*:2])C(C)C; Boc = CC(C)(C)OC(=O)*

Columns and labels:
Renin [1] = molecular target: T1, Renin (Homo sapiens, UniProt P00797); experiment: In vitro for inhibitory activity against human renin
T1 sequence (P00797 whole entry): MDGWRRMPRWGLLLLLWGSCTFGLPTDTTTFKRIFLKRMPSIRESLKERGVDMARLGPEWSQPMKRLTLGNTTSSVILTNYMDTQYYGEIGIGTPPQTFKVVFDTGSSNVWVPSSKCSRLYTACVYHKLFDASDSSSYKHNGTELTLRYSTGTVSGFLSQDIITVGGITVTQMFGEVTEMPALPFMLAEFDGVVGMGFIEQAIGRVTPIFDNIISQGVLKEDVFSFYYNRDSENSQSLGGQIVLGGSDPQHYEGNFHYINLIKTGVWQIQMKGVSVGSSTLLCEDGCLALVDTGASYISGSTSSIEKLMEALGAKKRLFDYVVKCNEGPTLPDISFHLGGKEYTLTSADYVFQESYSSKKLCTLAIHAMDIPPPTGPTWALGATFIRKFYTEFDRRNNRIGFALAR
In short: (§1)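 Endogenous renin and angiotensinogen in human EDTA plasma; incubation mixture of 76 mM maleate pH 5.5, 7.2 mM EDTA, 1% DMSO, 8.3 mM 8-hydroxyquinoline; 2 h at 37 °C, then on ice; angiotensin I measured by radioimmunoassay. At least three inhibitor concentrations bracketing the IC50; IC50 calculated from percent inhibition.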

Pepsin A = Pepsin A (Sus scrofa, UniProt P00791); experiment: In vitro inhibitory activity against porcine Pepsin.
In short: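 Porcine pepsin (20 units) digesting hemoglobin at pH 1.8, 10 min, 35.5 °C. Released TCA-soluble peptides measured at 280 nm; IC50 is the concentration halving peptide liberation.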

Cathepsin D = molecular target: T2, Cathepsin D (Bos taurus, UniProt P80209); experiment: In vitro inhibitory activity against bovine Cathepsin D
T2 sequence (P80209 whole entry): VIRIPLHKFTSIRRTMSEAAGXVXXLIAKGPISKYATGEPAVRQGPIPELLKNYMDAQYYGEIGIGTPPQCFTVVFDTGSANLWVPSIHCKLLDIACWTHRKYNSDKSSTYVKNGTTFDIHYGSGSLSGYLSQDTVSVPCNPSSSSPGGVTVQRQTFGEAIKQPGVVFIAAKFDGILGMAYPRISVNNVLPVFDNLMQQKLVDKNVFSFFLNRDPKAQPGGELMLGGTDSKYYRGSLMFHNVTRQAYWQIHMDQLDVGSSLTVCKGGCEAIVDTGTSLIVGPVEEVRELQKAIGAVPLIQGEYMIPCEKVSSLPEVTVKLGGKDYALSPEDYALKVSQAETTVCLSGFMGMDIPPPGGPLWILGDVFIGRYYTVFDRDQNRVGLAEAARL
In short: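 Bovine cathepsin D (100 munits) acting on hemoglobin at pH 3.2, 20 min, 37 °C. TCA-soluble peptides released were read by absorbance at 280 nm; IC50 taken as the concentration giving 50% inhibition of peptide liberation.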

Renin [2] = molecular target: T1, Renin; experiment: Compound was tested in vitro for inhibitory activity against human renin; in short: as §1
[3] = Duration of Systolic blood pressure decrease in salt depleted cynomolgus monkeys.; format: functional, Cercopithecidae
In short: (§2)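 Cynomolgus monkeys salt-depleted with furosemide 2 mg/kg im daily from 4 days before the experiment; haloperidol 0.3 mg/kg im for sedation on the test day. Conscious chair-restrained animals; systolic pressure by tail-cuff every 5 min, stabilized before dosing. Single oral 30 mg/kg dose, n = 4; PRA from blood samples. Change from T = 0 baseline, mean ± SE.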

[4] = Plasma renin activity change in salt depleted cynomolgus monkeys.; format: functional, Cercopithecidae; in short: as §2
[5] = Plasma renin activity change in salt depleted cynomolgus monkeys after 180 minutes, administration of the compound.; format: functional, Cercopithecidae; in short: as §2
[6] = Systolic blood pressure change in salt depleted cynomolgus monkeys.; format: functional, Cercopithecidae; in short: as §2
[7] = Partition coefficient (logP); format: physicochemical; conditions: octanol/water
In short: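 Octanol/water partition coefficient measured at pH 7.4.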

Renin [8] = molecular target: T1, Renin; experiment: The compound was tested in vitro for inhibitory activity against human renin; in short: as §1

Pepsin A, sequence (P00791 whole entry): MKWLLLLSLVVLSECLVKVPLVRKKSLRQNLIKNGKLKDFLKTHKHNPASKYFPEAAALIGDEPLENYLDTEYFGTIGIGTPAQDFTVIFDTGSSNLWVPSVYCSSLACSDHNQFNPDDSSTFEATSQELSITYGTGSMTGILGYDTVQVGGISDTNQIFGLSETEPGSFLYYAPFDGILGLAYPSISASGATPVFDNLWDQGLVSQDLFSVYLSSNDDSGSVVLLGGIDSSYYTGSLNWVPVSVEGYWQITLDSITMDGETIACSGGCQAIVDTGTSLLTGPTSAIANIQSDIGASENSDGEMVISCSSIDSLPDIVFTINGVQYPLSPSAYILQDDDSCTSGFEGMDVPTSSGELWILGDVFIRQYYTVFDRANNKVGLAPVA

SMILES | IC50 (Renin [1]) [µM] | IC50 (Pepsin A) [µM] | IC50 (Cathepsin D) [µM] | further results
CC[C@H](C)[C@H](NC(=O)C[C@H](O)[C@H](CC1CCCCC1)NC(=O)CCNC(=O)[C@@H](Cc1ccccc1)NC(=O)N1CCC(C(=O)O)CC1)C(=O)NCc1cnc(C)nc1N | 0.00115 | > 10 | > 10 | –
CC[C@H](C)[C@H](NC(=O)C[C@H](O)[C@H](CC1CCCCC1)NC(=O)CC[C@H](O)[C@H](Cc1ccccc1)NC(=O)OC(C)(C)C)C(=O)NCc1cnc(C)nc1N | 0.0042 | > 10 | > 10 | –
CC[C@H](C)[C@H](NC(=O)C[C@H](O)[C@H](Cc1ccccc1)NC(=O)[C@H](Cc1c[nH]cn1)NC(=O)[C@H](Cc1ccccc1)NC(=O)OC(C)(C)C)C(=O)NCc1cccnc1 | 0.0029 | > 10 | 5.8 | –
CC[C@H](C)[C@H](NC(=O)C[C@H](O)[C@@H](CC1CCCCC1)NC(=O)CNC(=O)[C@@H](Cc1ccccc1)NC(=O)OC(C)(C)C)C(=O)NCc1cccnc1 | 0.0028 | 40 | 6.5 | –
CC[C@H](C)[C@H](NC(=O)C[C@H](O)[C@H](CC1CCCCC1)NC(=O)CSCC(=O)[C@H](Cc1ccccc1)NC(=O)OC(C)(C)C)C(=O)NCc1cnc(C)nc1N | – | 53 | 28 | IC50 (Renin [2]): 0.0021 µM
CC[C@H](C)[C@H](NC(=O)C[C@H](O)[C@@H](CC1CCCCC1)NC(=O)CNC(=O)[C@@H](Cc1ccccc1)NC(=O)OC(C)(C)C)C(=O)NCc1cnc(C)nc1N | 0.0025 | 38.5 | 13 | –
CC[C@H](C)[C@H](NC(=O)[C@@H](C[C@H](O)[C@H](CC(C)C)NC(=O)CCNC(=O)[C@H](Cc1ccccc1)NC(=O)OC(C)(C)C)C(C)C)C(=O)NCc1cnc(C)nc1N | 0.0041 | 0.83 | 4.7 | –
CC[C@H](C)[C@H](NC(=O)C[C@H](O)[C@H](CC1CCCCC1)NC(=O)CCNC(=O)[C@@H](N)Cc1ccccc1)C(=O)NCc1cnc(C)nc1N | 0.0195 | > 10 | > 10 | –
CC[C@H](C)[C@H](NC(=O)[C@@H](C[C@H](O)[C@H](CC(C)C)NC(=O)CNC(=O)[C@H](Cc1ccccc1)NC(=O)OC(C)(C)C)C(C)C)C(=O)NCc1cnc(C)nc1N | 0.0054 | 1.4 | 3.9 | –
CC[C@H](C)[C@H](NC(=O)C[C@H](O)[C@H](CC1CCCCC1)NC(=O)[C@H](C)NC(=O)[C@H](Cc1ccccc1)NC(=O)OC(C)(C)C)C(=O)NCc1cnc(C)nc1N | 0.00053 | 0.95 | 0.028 | –
CC[C@H](C)[C@H](NC(=O)C[C@H](O)[C@H](CC1CCCCC1)NC(=O)CCNC(=O)[C@H](Cc1ccccc1)NC(=O)N1CCC(N(C)C)CC1)C(=O)NCc1cnc(C)nc1N | 0.00058 | > 10 | 10 | –
CC[C@H](C)[C@H](NC(=O)C[C@H](O)[C@H](CC1CCCCC1)NC(=O)CCNC(=O)[C@H](Cc1ccccc1)NC(=O)CCC[N+](C)(C)C)C(=O)NCc1cnc(C)nc1N.[Cl-] | 0.008 | > 10 | > 10 | Duration [3]: > 130 min; Change [4]: -83.2%; Change [5]: -78.3%; Change [6]: -10.6%; logP [7]: 1.53
CC[C@H](C)[C@H](NC(=O)C[C@H](O)[C@@H](CC1CCCCC1)NC(=O)CCCNC(=O)[C@@H](Cc1ccccc1)NC(=O)OC(C)(C)C)C(=O)NCc1cnc(C)nc1N | 0.0285 | > 10 | 3.2 | –
CC[C@H](C)[C@H](NC(=O)C[C@H](O)[C@H](CC1CCCCC1)NC(=O)C[S+]([O-])CC(=O)[C@H](Cc1ccccc1)NC(=O)OC(C)(C)C)C(=O)NCc1cnc(C)nc1N (stereo partly drawn) | 0.07 | > 10 | > 10 | –
CC[C@H](C)[C@H](NC(=O)C[C@H](O)[C@H](CC1CCCCC1)NC(=O)CSC[C@@H](O)[C@H](Cc1ccccc1)NC(=O)OC(C)(C)C)C(=O)NCc1cnc(C)nc1N | 0.0055 | > 100 | 73 | –
CCOC(=O)C1CCN(C(=O)N[C@@H](Cc2ccccc2)C(=O)NCCC(=O)N[C@@H](CC2CCCCC2)[C@@H](O)CC(=O)N[C@H](C(=O)NCc2cnc(C)nc2N)[C@@H](C)CC)CC1 | 0.00041 | 4.2 | 3.15 | –
CC[C@H](C)[C@H](NC(=O)C[C@H](O)[C@H](CC1CCCCC1)NC(=O)CCNC(=O)[C@H](Cc1ccccc1)NC(=O)N1CCOCC1)C(=O)NCc1cnc(C)nc1N | 0.00028 | > 10 | > 10 | –
CC[C@H](C)[C@H](NC(=O)C[C@H](O)[C@H](CC1CCCCC1)NC(=O)CCNC(=O)[C@H](Cc1ccccc1)NC(=O)CCCCCN)C(=O)NCc1cnc(C)nc1N | 0.0045 | > 10 | > 10 | –
CC[C@H](C)[C@H](NC(=O)C[C@H](O)[C@H](CC1CCCCC1)NC(=O)CCNC(=O)[C@@H](Cc1ccccc1)NC(=O)CC(C)(C)N)C(=O)NCc1cnc(C)nc1N | 0.0018 | > 10 | > 10 | –
CC[C@H](C)[C@H](NC(=O)C[C@H](O)[C@@H](CC1CCCCC1)NC(=O)CCNC(=O)[C@@H](Cc1ccccc1)NC(=O)OC(C)(C)C)C(=O)NCc1cnc(C)nc1N | 0.0015 | 18.5 | 7.9 | Change [4]: -25.1%; Change [5]: -21.6%; logP [7]: 2.88
CC[C@H](C)[C@H](NC(=O)[C@@H](C[C@H](O)[C@H](CC(C)C)NC(=O)[C@H](Cc1c[nH]cn1)NC(=O)[C@H](Cc1ccccc1)NC(=O)OC(C)(C)C)C(C)C)C(=O)N[C@@H](Cc1c[nH]cn1)C(=O)O (Boc-FH[X1]IH-OH) | – | – | – | IC50 (Renin [8]): 0.0024 µM
CC[C@H](C)[C@H](NC(=O)[C@@H](C[C@H](O)[C@H](CC(C)C)NC(=O)CSCC(=O)[C@H](Cc1ccccc1)NC(=O)OC(C)(C)C)C(C)C)C(=O)NCc1cnc(C)nc1N | 0.0054 | 6 | 8.8 | –
CC[C@H](C)[C@H](NC(=O)[C@@H](C[C@H](O)[C@H](CC(C)C)NC(=O)CCC(=O)[C@H](Cc1ccccc1)NC(=O)OC(C)(C)C)C(C)C)C(=O)NCc1cnc(C)nc1N | – | 12 | 8 | IC50 (Renin [2]): 0.0051 µM
CC[C@H](C)[C@H](NC(=O)C[C@H](O)[C@H](CC1CCCCC1)NC(=O)CCNC(=O)[C@H](Cc1ccccc1)NC(=O)N1CCC(NC(=O)OC(C)(C)C)CC1)C(=O)NCc1cnc(C)nc1N | 0.00065 | > 10 | 5.9 | –
CC[C@H](C)[C@H](NC(=O)C[C@H](O)[C@H](CC1CCCCC1)NC(=O)CCC(=O)[C@H](Cc1ccccc1)NC(=O)OC(C)(C)C)C(=O)NCc1cnc(C)nc1N | 0.0085 | > 10 | > 10 | –
CC[C@H](C)[C@H](NC(=O)C[C@H](O)[C@H](CC1CCCCC1)NC(=O)CS(=O)(=O)CC(=O)[C@H](Cc1ccccc1)NC(=O)OC(C)(C)C)C(=O)NCc1cnc(C)nc1N | 0.24 | > 10 | > 10 | –
CC[C@H](C)[C@H](NC(=O)C[C@H](O)[C@H](CC1CCCCC1)NC(=O)CC[C@@H](O)[C@H](Cc1ccccc1)NC(=O)OC(C)(C)C)C(=O)NCc1cnc(C)nc1N | 0.0012 | 10 | > 10 | –
CC[C@H](C)[C@H](NC(=O)C[C@H](O)[C@H](CC1CCCCC1)NC(=O)CCNC(=O)[C@H](Cc1ccccc1)NC(=O)N1CCC(N)CC1)C(=O)NCc1cnc(C)nc1N.Cl.Cl | 0.00076 | > 10 | 8.5 | Duration [3]: >180 min; Change [4]: -90.5%; Change [5]: -89.3%; Change [6]: -24.7%; logP [7]: 1.83
CC[C@H](C)[C@H](NC(=O)C[C@H](O)[C@H](CC1CCCCC1)NC(=O)CSC[C@H](O)[C@H](Cc1ccccc1)NC(=O)OC(C)(C)C)C(=O)NCc1cnc(C)nc1N | 0.0063 | > 100 | > 100 | –
